Reference: ChEMBL document CHEMBL3351712, “Synthesis and antiviral evaluation of 2-amino-6-carbamoylpurine dioxolane nucleoside derivatives and their phosphoramidates prodrugs” (Bioorg Med Chem, 2014)

Assays:
[1] = test system: PBMC; assay: (§1) Cytotoxicity against human PBMC; type: cell-based; settings: pbmc
[2] = test system: Human immunodeficiency virus 1; assay: Antiviral activity against HIV1; type: functional, organism-based
How it was run: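 Antiviral assay run in primary human lymphocytes.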

[3] = test system: Vero; assay: (§2) Cytotoxicity against african green monkey Vero cells; type: cell-based; settings: chlorocebus sabaeus, vero
[4] = test system: HepG2; assay: Cytotoxicity against human HepG2 cells; type: functional
[5] = test system: CCRF-CEM; assay: Cytotoxicity against human CEM cell; type: functional
[6] = test system: Hepatitis B virus; assay: Antiviral activity against Hepatitis B virus; type: functional, organism-based
How it was run: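 Anti-HBV activity measured in HepG2 cells.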

[7] = as §1; type: cell-based; settings: PBMC (peripheral blood mononuclear cells)
[8] = as §2; type: cell-based; settings: chlorocebus sabaeus, Vero cells

Row | SMILES | CC50 [1] | EC50 [2] | EC90 [2] | CC50 [3] | CC50 [4] | CC50 [5] | EC50 [6] | EC90 [6] | CC50 [7] | CC50 [8]
1 | CCCCCCCCCCCCCC(=O)Nc1nc(N)nc2c1ncn2[C@H]1CO[C@@H](CO)O1 | > 100 µM | 6.5 µM | 27 µM | 7.7 µM | 56 µM | 4.6 µM | > 10 µM | > 10 µM |  | 
2 | CC(=O)Nc1nc(N)nc2c1ncn2[C@H]1CO[C@@H](CO)O1 | > 100 µM | 0.56 µM | 12 µM | > 100 µM | > 100 µM | > 100 µM | > 10 µM | > 10 µM |  | 
3 | CCCC(=O)Nc1nc(N)nc2c1ncn2[C@H]1CO[C@@H](CO)O1 | > 100 µM | 9.2 µM | 38 µM | > 100 µM | > 100 µM | > 100 µM | > 10 µM | > 10 µM |  | 
4 | CCCCCC(=O)Nc1nc(N)nc2c1ncn2[C@H]1CO[C@@H](CO)O1 | > 100 µM | 34 µM | > 100 µM | > 100 µM | > 100 µM | > 100 µM | > 10 µM | > 10 µM |  | 
5 | CCCCCCCC(=O)Nc1nc(N)nc2c1ncn2[C@H]1CO[C@@H](CO)O1 | > 100 µM | 21 µM | 56 µM | > 100 µM | > 100 µM | > 100 µM | > 10 µM | > 10 µM |  | 
6 | CCCCCCCCCC(=O)Nc1nc(N)nc2c1ncn2[C@H]1CO[C@@H](CO)O1 | > 100 µM | 26 µM | 65 µM | > 100 µM | > 100 µM | 65 µM | > 10 µM | > 10 µM |  | 
7 | CCCCCCCCCCCC(=O)Nc1nc(N)nc2c1ncn2[C@H]1CO[C@@H](CO)O1 | 60 µM | 3.6 µM | 18 µM | 53 µM | > 100 µM | 13 µM | > 10 µM | > 10 µM |  | 
8 | CCCCCCCCCCCCCCCC(=O)Nc1nc(N)nc2c1ncn2[C@H]1CO[C@@H](CO)O1 | > 100 µM | 1.2 µM | 6 µM | 90 µM | > 100 µM | > 100 µM | > 10 µM | > 10 µM |  | 
9 | CCCCCCCC/C=C\CCCCCCCC(=O)Nc1nc(N)nc2c1ncn2[C@H]1CO[C@@H](CO)O1 |  | 3.5 µM | 13 µM |  | 11 µM | 13 µM | > 10 µM | > 10 µM | 76 µM | 19 µM
10 | Nc1nc(N)c2ncn([C@H]3CO[C@@H](CO)O3)c2n1 [AMDOXOVIR] | > 100 µM | 0.45 µM | 7.6 µM | > 100 µM | > 100 µM | > 100 µM | 12 µM | > 100 µM |  | 
11 | Cc1cn([C@H]2C[C@H](N=[N+]=[N-])[C@@H](CO)O2)c(=O)[nH]c1=O [ZIDOVUDINE] |  | 0.0037 µM | 0.047 µM | 56 µM | > 100 µM | 14 µM | > 10 µM | > 10 µM | > 100 µM | 
